Data taken from ChEMBL document CHEMBL2169852, “Naphthomycins L-N, ansamycin antibiotics from Streptomyces sp. CS” (J Nat Prod, 2012).
≈ marks a conversion by molar mass, not a printed value. Calls of active or inactive are those of the source. The calls are words filed in the database; no cut-off is given here.

What was measured:
A549 [1] = assay: Growth inhibition of human A549 cells at 40 uM by MTT assay; assay type: functional, cell-based
Fusarium verticillioides [2] = assay: Antifungal activity against Fusarium moniliforme at 800 ug/ml incubated for 48 hrs by microdilution method; assay type: functional, organism-based
Summary of the method: (§1)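 Modified standardized broth microdilution. Phytopathogenic fungi pre-grown on PDA at 22 °C for 7–10 days. Test compounds added at 50–800 μg/mL to wells with fungal suspension, 0.2 mL final volume, DMSO ≤3% final. DMSO served as negative control and fungus without compound as positive control. Incubation 22 °C, 48 h. MIC taken as lowest concentration with no visible growth. Run in triplicate.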

HL-60 [3] = assay: Growth inhibition of human HL60 cells at 40 uM by MTT assay; assay type: functional, cell-based
Pyricularia oryzae [4] = assay: Antifungal activity against Pyricularia oryzae at 800 ug/ml incubated for 48 hrs by microdilution method; assay type: functional, organism-based
Summary of the method: (§2)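 Fungus pre-grown on PDA at 22 °C for 7–10 days. Modified standardized broth microdilution with compounds at 50–800 μg/mL (final) in fungal suspension, final DMSO ≤3%. DMSO-only and compound-free fungal wells served as controls. Incubated at 22 °C for 48 h. MIC is the lowest concentration with no visible growth. Run in triplicate.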

SMMC-7721 [5] = assay: Growth inhibition of human SMMC7721 cells at 40 uM by MTT assay; assay type: functional, cell-based
SW480 [6] = assay: Growth inhibition of human SW480 cells at 40 uM by MTT assay; assay type: functional, cell-based
MCF7 [7] = assay: Growth inhibition of human MCF7 cells at 40 uM by MTT assay; assay type: functional, cell-based
Fusarium oxysporum [8] = assay: Antifungal activity against Fusarium oxysporum at 800 ug/ml incubated for 48 hrs by microdilution method; assay type: functional, organism-based; summary of the method: as §1
[9] = Antifungal activity against Verticillium cinnabarinum at 800 ug/ml incubated for 48 hrs by microdilution method; assay type: functional; summary of the method: as §1
[10] = Antifungal activity against Gaeumannomyces graminis at 800 ug/ml incubated for 48 hrs by microdilution method; assay type: functional; summary of the method: as §1
MCF7 [11] = assay: Growth inhibition of human MCF7 cells by MTT assay; assay type: functional, cell-based
[12] = Antifungal activity against Gaeumannomyces graminis incubated for 48 hrs by microdilution method; assay type: functional; summary of the method: as §1
[13] = Antifungal activity against Verticillium cinnabarinum incubated for 48 hrs by microdilution method; assay type: functional; summary of the method: as §1
A549 [14] = assay: Growth inhibition of human A549 cells by MTT assay; assay type: functional, cell-based
Fusarium oxysporum [15] = assay: Antifungal activity against Fusarium oxysporum incubated for 48 hrs by microdilution method; assay type: functional; summary of the method: as §1
Pyricularia oryzae [16] = assay: Antifungal activity against Pyricularia oryzae incubated for 48 hrs by microdilution method; assay type: functional; summary of the method: as §2
SW480 [17] = assay: Growth inhibition of human SW480 cells by MTT assay; assay type: functional, cell-based
SMMC-7721 [18] = assay: Growth inhibition of human SMMC7721 cells by MTT assay; assay type: functional, cell-based
Fusarium verticillioides [19] = assay: Antifungal activity against Fusarium moniliforme incubated for 48 hrs by microdilution method; assay type: functional; summary of the method: as §1
HL-60 [20] = assay: Growth inhibition of human HL60 cells by MTT assay; assay type: functional, cell-based

Row | Compound | growth inhibition (GI) (A549 [1]) | Activity (Fusarium verticillioides [2]) | growth inhibition (GI) (HL-60 [3]) | Activity (Pyricularia oryzae [4]) | growth inhibition (GI) (SMMC-7721 [5]) | growth inhibition (GI) (SW480 [6]) | growth inhibition (GI) (MCF7 [7]) | Activity (Fusarium oxysporum [8]) | Activity [9] | Activity [10] | IC50 (MCF7 [11]) | MIC [12] | MIC [13] | IC50 (A549 [14]) | MIC (Fusarium oxysporum [15]) | MIC (Pyricularia oryzae [16]) | IC50 (SW480 [17]) | IC50 (SMMC-7721 [18]) | MIC (Fusarium verticillioides [19]) | IC50 (HL-60 [20])
1 | C/C1=C/C=C\C=C\[C@H](C)[C@@H](O)CC(=O)/C(C)=C/C[C@H](O)/C=C/[C@H](C)[C@H](O)[C@@H](C)/C=C(\C)C(=O)c2c(O)c(C)cc3c2C(=O)C(NCCSC2=C4NC(=O)\C(C)=C/C=C\C=C\[C@H](C)[C@@H](O)CC(=O)/C(C)=C/C[C@H](O)/C=C/[C@H](C)[C@H](O)[C@@H](C)/C=C(\C)C(=O)c5c(O)c(C)cc(c5C2=O)C4=O)=C(NC1=O)C3=O | inactive | inactive | inactive | inactive | inactive | inactive | inactive | inactive | inactive | inactive |  |  |  |  |  |  |  |  |  | 
2 | C/C1=C/C=C\C=C\[C@H](C)[C@@H](O)CC(=O)/C(C)=C/C[C@H](O)/C=C/[C@H](C)[C@H](O)[C@@H](C)/C=C(\C)C(=O)c2c(O)c(C)cc3c2C(=O)C=C(NC1=O)C3=O | inactive | inactive | inactive | inactive | inactive | inactive | inactive | inactive | inactive | inactive |  |  |  |  |  |  |  |  |  | 
3 | C/C1=C/C=C\C=C\[C@H](C)[C@@H](O)CC(=O)/C(C)=C/C[C@H](O)/C=C/[C@H](C)[C@H](O)[C@@H](C)/C=C(\C)C(=O)c2c(O)c(C)cc3c2C(=O)C(O)=C(NC1=O)C3=O | inactive | inactive | inactive | inactive | inactive | inactive | inactive | inactive | inactive | inactive |  |  |  |  |  |  |  |  |  | 
4 | C/C1=C/C=C\C=C\[C@H](C)[C@@H](O)CC(=O)/C(C)=C/C[C@H](O)/C=C/[C@H](C)[C@H](O)[C@@H](C)/C=C(\C)C(=O)c2c(O)c(C)cc3c2C(=O)C(SCC(=O)O)=C(NC1=O)C3=O | inactive | inactive | inactive | inactive | inactive | inactive | inactive | inactive | inactive | inactive |  |  |  |  |  |  |  |  |  | 
5 | C/C1=C/C=C\C=C\[C@H](C)[C@@H](O)CC(=O)/C(C)=C/C[C@H](O)/C=C/[C@H](C)[C@H](O)[C@@H](C)/C=C(\C)C(=O)c2c(O)c(C)cc3c2C(=O)C(Cl)=C(NC1=O)C3=O [NAPHTHOMYCIN A] |  |  |  |  |  |  |  |  |  |  | 11.7 µM | 400 µg/mL (≈ 555 µM) | 400 µg/mL (≈ 555 µM) | 15.9 µM | 400 µg/mL (≈ 555 µM) | 400 µg/mL (≈ 555 µM) | 11.7 µM | 16.6 µM | 100 µg/mL (≈ 139 µM) | 25.6 µM
6 | C/C1=C/C=C\C=C\[C@H](C)[C@@H](O)CC(=O)/C(C)=C/C[C@H](O)/C=C/[C@H](C)[C@H](O)[C@@H](C)/C=C(\C)C(=O)c2c(O)c(C)cc3c2C(=O)C(N)=C(NC1=O)C3=O [NAPHTHOMYCIN L] | inactive |  | inactive |  | inactive | inactive | inactive |  |  |  |  | 600 µg/mL (≈ 856 µM) | 600 µg/mL (≈ 856 µM) |  | 600 µg/mL (≈ 856 µM) | 600 µg/mL (≈ 856 µM) |  |  | 300 µg/mL (≈ 428 µM) | 
